Rows were chosen to be rich in hits. Some 4.6% of all compounds tested hit in one or more screens of this group.
STAT1 act – activators of IFN-gamma induced STAT1 signaling; 200,000 compounds, 2.6% hits; NIH 3T3 STAT1-luciferase reporter, luminescence; 100% = IFN-gamma alone, no compound; activation (% of control), % at 5.5 µM;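 active means activation above the screen-wide mean activation plus 3 SD, cut at about 130% in these data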;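 further: raw ratio to IFN-gamma control signal so 100% means no change and 0% no light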
NF-kB neuron act – compounds increasing NF-kB expression in human neuronal cells; NF-kB reporter expression; active compounds read high; fold change at 12.5 µM; 190,000 compounds, 1.6% hits; AID 1239; in the data active means fold change above about 3.3
Mdm2 ligase inh – blocks human Mdm2 ubiquitin ligase activity; Q00987; cell-based MDM2 ubiquitination luciferase reporter, 2 h; 0 = plate control, 100 = twice control, blank-subtracted; signal enhancement, % at 5 µM; 210,000 compounds, 0.11% hits;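 active means signal enhancement of 30% or more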;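 further: luminescence tracks abundance of the self-degrading MDM2-luciferase fusion protein; higher signal means inhibition of MDM2 E3 ligase activity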
Target sequence (Q00987 whole entry, looked up, the tested form may be a part): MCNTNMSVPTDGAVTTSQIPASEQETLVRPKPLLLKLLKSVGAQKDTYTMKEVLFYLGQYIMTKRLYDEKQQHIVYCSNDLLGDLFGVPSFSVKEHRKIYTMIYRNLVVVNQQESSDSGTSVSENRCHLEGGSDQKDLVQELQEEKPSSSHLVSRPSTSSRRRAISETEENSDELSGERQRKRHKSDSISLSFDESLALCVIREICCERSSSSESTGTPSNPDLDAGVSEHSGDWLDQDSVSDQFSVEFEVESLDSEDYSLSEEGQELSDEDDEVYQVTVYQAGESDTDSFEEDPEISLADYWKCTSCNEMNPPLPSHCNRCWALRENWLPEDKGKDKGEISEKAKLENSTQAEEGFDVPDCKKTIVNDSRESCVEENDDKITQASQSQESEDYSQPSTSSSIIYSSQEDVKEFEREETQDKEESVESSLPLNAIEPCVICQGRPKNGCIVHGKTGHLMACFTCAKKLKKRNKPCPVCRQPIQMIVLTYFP
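Material: Stable MDM2–luciferase fusion reporter cells | Amount: 2000 cells seeded into each well | Dosing: One concentration, 5 µM, with 0.2% DMSO | Incubation: 4 h cell settling then 2 h compound exposure, 37 °C | Measured by: Luciferase luminescence | Read-out basis: % enhancement relative to plate controls after blank subtraction | Benchmarks: Control and blank well means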
Wee1 degr inh – blocks degradation of human Wee1 kinase; 220,000 compounds, 1.2% hits; reporter increase, % at 5 µM; AID 1321; P30291; HeLa Luc-Wee1K328M stability, luciferase luminescence; 100% = proteasome inhibitor MG132 effect;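 active means activation above the mean of all tested compounds plus 3 SD, set per screening run, cut at about 8.8% in these data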;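 further: cells exposed to compound for 20 h before luminescence read; 0% = DMSO alone and 100% = MG132 at 30 µM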
p97 ATPase inh – human p97 ATPase inhibition. P55072. 220,000 compounds, 0.42% hits. recombinant p97 ATPase, Kinase-Glo ATP luminescence, 3 h. inhibition, % at 8 µM; in the data active means inhibition above about 15%;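 further: 0% = DMSO vehicle and 100% = wells lacking enzyme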
APP 5'UTR act – activates APP 5'UTR luciferase reporter; activation, % at 2 µM; AID 1276; 190,000 compounds, 1% hits; SH-SY5Y APP 5'UTR luciferase reporter, luminescence; zero percent = DMSO vehicle wells;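 active means activation above a set limit, based on mean plus 3 SD of controls, cut at about 140% in these data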
An asterisk follows results filed as active.

How did Cc1nc(-c2noc(-c3ccc(Cl)cc3)n2)c(C(F)(F)F)o1 do in these assays?
Mdm2 ligase inh: -19.6; Wee1 degr inh: 0.2; p97 ATPase inh: -5.8

How did COc1ccc(CCNC(=O)c2cc(-c3ccco3)on2)cc1OC do in these assays?
STAT1 act: 108.5; NF-kB neuron act: 4.49*; Mdm2 ligase inh: 1.7; Wee1 degr inh: 2.9; p97 ATPase inh: 1.9; APP 5'UTR act: 5.0

What do the screens show for `CC1CC2OC(=O)C3(C)CCCC(C)(C23)C1(O)CCc1ccoc1` (centres undefined)?
Mdm2 ligase inh: -14.1; Wee1 degr inh: 2.6; p97 ATPase inh: 4.0

Results for Cc1ccc(C2NC(=NCc3ccccc3)Nc3nc(C)cc(=O)n32)cc1 (centres undefined) ?
Mdm2 ligase inh: -18.3; Wee1 degr inh: -1.2; p97 ATPase inh: 5.9

What do the screens show for `Oc1ccc(-c2csc(Nc3ncccn3)n2)cc1O`?
STAT1 act: 132.9*; NF-kB neuron act: 12.2*; Mdm2 ligase inh: -9.7; Wee1 degr inh: 0.2; p97 ATPase inh: 9.5; APP 5'UTR act: -30.6

What do the screens show for `Cc1ccccc1-c1noc(-c2cccs2)n1`?
STAT1 act: 142.7*; NF-kB neuron act: 2.26; Mdm2 ligase inh: -0.4; Wee1 degr inh: 3.4; p97 ATPase inh: -0.4; APP 5'UTR act: 50.1

Results for C=CCNC(=O)COC(=O)c1cccnc1Nc1ccccc1F ?
STAT1 act: 105.5; NF-kB neuron act: 0.46; Mdm2 ligase inh: -18.0; Wee1 degr inh: 1.2; p97 ATPase inh: 4.8; APP 5'UTR act: 9.3

What do the screens show for `CCn1c(C)nc2cc(C(=O)N/N=C/c3ccc(O)cc3)ccc21`?
STAT1 act: 100.4; NF-kB neuron act: 1.13; Mdm2 ligase inh: -0.3; Wee1 degr inh: -1.3; p97 ATPase inh: 7.2; APP 5'UTR act: -0.6

Results for O=C(c1cccs1)N1CCCc2ccccc21 ?
STAT1 act: 103.2; NF-kB neuron act: 1.23; Mdm2 ligase inh: -16.1; Wee1 degr inh: 0.3; p97 ATPase inh: 2.8; APP 5'UTR act: 6.4

What do the screens show for `O=C(Nc1ccc2c(c1)nc1n2CCSC1)c1ccccc1`?
STAT1 act: 116.2; NF-kB neuron act: 3.33*; Mdm2 ligase inh: -1.4; Wee1 degr inh: -0.2; p97 ATPase inh: -9.7; APP 5'UTR act: 119.8

What do the screens show for `COc1ccc(CCN(CC(=O)NC(C)(C)C)C(=O)Cn2nnc(-c3ccc(C)o3)n2)cc1OC`?
STAT1 act: 96.5; NF-kB neuron act: 1.11; Mdm2 ligase inh: -10.0; Wee1 degr inh: 1.0; p97 ATPase inh: -0.5; APP 5'UTR act: -3.1

What do the screens show for `CCCOC(=O)CC1C(=O)NCCN1C(=O)OC(C)(C)C` (centres undefined)?
STAT1 act: 107.5; NF-kB neuron act: 1.21; Mdm2 ligase inh: 0.0; Wee1 degr inh: -0.9; p97 ATPase inh: 2.5; APP 5'UTR act: 26.8

Results for Nc1ncn(CC(=O)c2ccccc2)n1 ?
STAT1 act: 97.8; NF-kB neuron act: 6.23*; Mdm2 ligase inh: -11.6; Wee1 degr inh: 2.5; p97 ATPase inh: 2.8; APP 5'UTR act: 28.5

Results for O=C1C(Cl)=C(Nc2ccccc2O)C(=O)N1c1ccccc1 ?
STAT1 act: 82.3; NF-kB neuron act: 4.32*; Mdm2 ligase inh: 8.0; Wee1 degr inh: -0.6; p97 ATPase inh: 5.7; APP 5'UTR act: 45.7

Results for COc1cc(C2C(S(=O)(=O)c3ccccc3)CON2C)ccc1OCc1ccc(F)cc1 (centres undefined) ?
STAT1 act: 98.2; NF-kB neuron act: 6.63*; Mdm2 ligase inh: -12.1; Wee1 degr inh: -2.0; p97 ATPase inh: -0.2; APP 5'UTR act: 35.0

How did Cc1ccc(O)c(CP(=O)(c2ccccc2)c2ccccc2)c1 do in these assays?
STAT1 act: 99.7; NF-kB neuron act: 1.04; Mdm2 ligase inh: 17.9; Wee1 degr inh: 9.4*; p97 ATPase inh: 0.8; APP 5'UTR act: -2.9

Results for COc1ccc2oc(C(=O)OCC(=O)/C(C#N)=C(\C)N)c(C)c2c1 ?
STAT1 act: 122.6; NF-kB neuron act: 1.21; Mdm2 ligase inh: -2.2; Wee1 degr inh: -2.2; p97 ATPase inh: 1.9; APP 5'UTR act: 49.3

Results for CCOC(=O)C1(Cc2cccc(OC)c2)CCCN(C(=O)c2cc(C)[nH]n2)C1 (centres undefined) ?
STAT1 act: 140.5*; NF-kB neuron act: 2.55; Mdm2 ligase inh: -22.4; Wee1 degr inh: -0.4; p97 ATPase inh: 6.1; APP 5'UTR act: 34.4

Assay outcomes deposited in PubChem BioAssay by several laboratories.
